Screening data deposited in PubChem by SRMLSC.
bCat KO growth: beta-catenin-lacking colon tumor cell growth suppression; hit rate 1.5% among 140,000; HCT116 beta-catenin knockout viability, CellTiter-Glo, 60 h; hits give low values; viability, % at 10 µM;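 active means viability at or under a set limit, the compound median less 4 SD, cut at about 6% in these data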;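 further: 0% = Hyamine 1622 control at 20 µM and 100% = untreated cell control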
Fibroblast inh: blocks proliferation of human lung fibroblasts. LL 47 human lung fibroblast viability, ATP luminescence; hits give low values. viability, % at 10 µM. hit rate 1.1% among 85,000. AID 719;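 active means viability at or below 50% in the single dose screen; inactive means viability above 50%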;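 further: compound exposure lasted 72 h before the ATP readout; 100% = median luminescence of untreated cell-only wells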
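Times – overnight cell rest, 72 h compound treatment at 37 °C · Test system – human lung fibroblast line LL 47, low passage · Amount – 1,150 cells in each well · Controls – cell-only wells, no compound · Doses – 0.1% DMSO in all compound wells · Measured by – CellTiter-Glo luminescence · Buffer or medium – IMEM plus 15% FBS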
HCT116 PTEN-null: suppresses growth of cells with PTEN deletion. HCT116 PTEN-null viability, CellTiter-Glo, 60 h; hits give low values. viability, % at 10 µM. hit rate 1.2% among 140,000. AID 827;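 active means viability at or below a set limit, 4 SD under the median of all tested compounds, cut at about 3.7% in these data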;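 further: PTEN knockout HCT116 line with beta catenin targeted HCT116 as companion control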
HUVEC prolif 384: inhibitors of human endothelial cell proliferation; hit rate 1.1% among 86,000; viability, % at 10 µM (by protocol); HUVEC proliferation, CellTiter-Glo luminescence, 72 h; hits give low values;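 active means viability at or below 30%; inactive means viability above 30%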;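 further: 100% = median luminescence of DMSO-only cell control wells on each plate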
H69AR inhibit: growth inhibitors of human H69AR lung tumor cells; H69AR lung tumor viability, ATP luminescence, 72 h; hits give low values; hit rate 6% among 85,000; viability, % at 10 µM; AID 598;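 active means viability at or below 40%; inactive means viability above 40%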;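 further: multidrug resistant small cell line overexpressing MRP-1 efflux transporter; 100% = mean luminescence of untreated control wells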
Active calls of the source: *; x = no result given. Many of the other results were omitted from the sample, so hits are more common in it than they were.

SMILES	bCat KO growth	Fibroblast inh	HCT116 PTEN-null	HUVEC prolif 384	H69AR inhibit
COc1cc2c3c(c1)-c1c(sn(-c4cc(OC)ccc4OC)c1=S)C(C)(C)N3C(=O)C2=O	2.4*	101	1.2*	51	3.9*
O=C(C1CCCO1)N1CCN(C(=S)Nc2ccccc2F)CC1 (stereo not drawn)	88	x	101	x	x
C=CCN1C(=O)N/C(=C/c2ccccc2OCC(=O)Nc2ccc(F)cc2)C1=O	62	x	45	x	x
COC(=O)c1ccccc1NC(=O)c1c(O)c2cccc3c2n(c1=O)CCC3	x	104	x	116	105
COc1ccc(CCn2c(-c3ccco3)nc3ccccc3c2=O)cc1OC	24	105	26	68	39*
Cc1ccc(C(=O)CSC2=C(C#N)C(c3ccco3)C3=C(CCCC3=O)N2)cc1 (stereo not drawn)	19	60	18	50	19*
CC(C)CNC(=O)C1CCN(c2ccc(S(=O)(=O)N3CCOCC3)cc2Cl)CC1	92	95	86	97	92
CCOC(=O)c1[nH]c2ccc(OC)cc2c1NC(=O)C(C)N1CCC2(CC1)OCCO2 (stereo not drawn)	93	96	88	90	80
COc1ccccc1NC(=O)c1cc2ccccc2o/c1=N\O	4.5*	97	2.7*	67	53
CC1(C)C2CC=C(/C=N/NC(=O)c3ccccc3Br)C1C2 (stereo not drawn)	95	x	94	x	x
CCCNC1=CC(=O)CC(C)(C)C1	92	x	98	x	x
CC1(C)Cc2c(c(N3CCOCC3)nc3snc(Br)c23)CO1	97	89	81	94	19*
CC(C)(C)c1ccc(OCCNC(=O)Cc2ccc(F)cc2)cc1	86	x	91	x	x
CCC(c1nnnn1CCc1ccccc1)N(Cc1ccco1)Cc1cc2c(C)ccc(C)c2[nH]c1=O (stereo not drawn)	42	87	27	78	24*
CCc1nc2ccccc2c(=O)n1NC(=O)c1c(O)c2cccc3c2n(c1=O)CCC3	71	95	75	95	26*
CCn1cc(C(=O)N[C@H](C)c2ccccc2)c(=O)c2cc(F)c(N3CCN(C)CC3)cc21	44	78	62	47	9.7*
O=C(Cn1cnc2sc(-c3ccccc3)cc2c1=O)NCCc1ccccc1	7	69	10	39	26*
COCCCNC(=O)c1c(NC(=O)C2COc3ccccc3O2)sc2c1CCCC2 (stereo not drawn)	91	101	80	77	35*
NC(=O)c1oc2ccccc2c1NC(=O)c1nc2ccccc2s1	86	95	82	91	91
O=C(Nc1ccc(Cl)cc1)NC1CCCCC1Cc1ccco1 (stereo not drawn)	61	96	53	61	6.6*
N#Cc1c(NC(=O)c2cccnc2)sc2c1CCC2	28	75	24	54	21*
Cc1nc([N+](=O)[O-])c(Br)n1CC(=O)c1ccc(Cl)cc1	47	77	41	77	1.2*
CCOC(=O)c1ccc(NC(=O)CN2C(=O)CCC2=O)cc1	97	97	98	95	117
Cc1cc(NC(=O)CSc2cn(CCNC(=O)c3ccc(Cl)cc3)c3ccccc23)no1	45	101	40	83	84
Nc1ccc2c(c1)sc1ccccc12	94	x	99	x	x
SMILES	bCat KO growth	Fibroblast inh	HCT116 PTEN-null	HUVEC prolif 384	H69AR inhibit
CCOC(=O)Cc1csc(NC(=O)CSc2cc(Cl)ccc2Cl)n1	105	x	106	x	x
CN(C)S(=O)(=O)c1ccc2nc(NC(=O)c3cccnc3)sc2c1	93	96	92	86	89
CCOC(=O)N1CCC(NC(=O)C2CCC(CNS(=O)(=O)c3ccc(OC)cc3)CC2)CC1 (stereo not drawn)	92	x	95	73	6.0*
CN1CCN(Cc2nc3c(c(=O)[nH]c(=O)n3C)n2CCc2ccccc2)CC1	86	100	107	89	86
COc1ccc(CN(C(=O)CSc2nnc(-c3ccccc3C)o2)c2ccc(F)cc2)cc1	78	102	79	128	0.4*
Cc1ccc(C(C(=O)NC2CCCC2)N(Cc2ccc3c(c2)OCO3)C(=O)Cc2cccs2)cc1 (stereo not drawn)	89	67	78	85	64
O=C(NCc1cccnc1)c1sc2cc(Cl)ccc2c1Cl	41	x	61	x	x
CCOC(=O)c1c(NC(C)=O)sc2c1CCC(C=O)=C2Sc1ccccc1	21	18*	x	32	4.6*
Cc1ccc(C(=O)Nc2ccccc2C(=O)NC(C(=O)O)C(C)C)cc1 (stereo not drawn)	0.5*	102	0.8*	93	94
Cc1ccccc1/C(N)=N/O	84	x	101	x	x
COc1cccc(C2=NC(C)(C)NC(c3ccccc3O)C2)c1 (stereo not drawn)	11	88	19	62	1.1*
Cc1ccc(-c2nc(S(=O)(=O)c3ccc(F)cc3)c(SCC(=O)NCC3CCCO3)o2)cc1 (stereo not drawn)	85	94	88	106	86
Cc1cc(C(=O)Cn2ncc(Cl)c(Cl)c2=O)c(C)n1CC(F)(F)F	0.5*	x	0.8*	x	x
COc1cccc(C(=O)N/N=C/c2cn[nH]c2-c2ccc(OC)cc2OC)c1	102	x	97	x	x
CC(=O)Nc1ccc(S(=O)(=O)NC2=C(N3CCN(c4ccc(F)cc4)CC3)C(=O)c3ccccc3C2=O)cc1	2.0*	72	2.1*	4.8*	65
Cc1cc(C)c2c(CN3CCN(Cc4ccc5c(c4)OCO5)CC3)cc(=O)oc2c1C	79	90	76	39	33*
Cc1ccc(N(Cc2ccc(C(=O)NN=C3CCN(C)CC3)cc2)S(C)(=O)=O)cc1C	101	x	99	x	x
CC(=O)N(CN1C(=O)CCC1=O)c1cccc(Cl)c1	96	x	93	x	x
Nc1cc(=O)[nH]c(SCc2nnnn2-c2ccc(Cl)cc2)n1	95	x	103	x	x
COc1ccc(OC)c(/C=N/c2oc(-c3ccco3)c(-c3ccco3)c2C#N)c1	3.5*	94	5	85	43
N#C/C(=C\c1ccc(N2CCOCC2)o1)c1ccccc1	57	x	65	x	x
O=C(/C=C/c1ccc(Br)cc1)c1ccc(NC(=O)c2ccco2)cc1	1.8*	x	2.1*	x	x
CC(C)c1ccc(/C=N/NC(=O)c2c(Cl)cnn2C)cc1	71	x	82	x	x
Cc1ccc2c(C)ccc(O)c2n1	36	89	55	17*	29*
Cc1ccc(NC(=O)c2sc(Cl)nc2C)c(C)c1	100	x	103	x	x
SMILES	bCat KO growth	Fibroblast inh	HCT116 PTEN-null	HUVEC prolif 384	H69AR inhibit
CCN(CC)S(=O)(=O)c1ccc(S(=O)(=O)Nc2ccc3c(c2)oc2ccccc23)cc1	77	97	75	63	33*
O=C1c2cccc3cccc(c23)C(=O)N1CCN1CCN(CC(O)COCc2ccc(Cl)cc2)CC1 (stereo not drawn)	3.1*	x	2.7*	x	x
COc1ccc(C2=Nn3c(nnc3-c3ccc(OC)cc3)SC2)cc1	16	42*	14	47	22*
COc1ccc2cc3cc(C(=O)NCc4ccco4)oc3nc2c1	91	107	85	74	93
O=C(Nc1ccc(CN2CCOCC2)cc1)c1ccc(-c2ccc(Br)cc2)o1	14	75	17	45	19*
COc1ccc(Cn2c3nc4ccccc4nc3c3c(=O)n(Cc4ccco4)c(C)nc32)cc1	x	42*	x	49	4.5*
Cc1cc(Nc2ccc3c(c2)OCCO3)c2cc(Cl)ccc2n1	25	x	33	x	x
CCCCn1cnc2cc(NCc3ccncc3)ccc21	96	91	95	106	100
